Data reported in article PMC10824272 (Biomedicine & pharmacotherapy = Biomedecine & …, 2023).
Several values for one entry are separate records, joined by “and”; a condition that tells them apart may be missing. Equal entries are not always repeated.

Experiments:
[1] = test system: claudin-1 overexpressed PDX tumor; test: Chemo-resistant patient-derived xenograft; format: in vivo, athymic nude mice
Procedure, shortened: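 Chemo-resistant PDX tumor fragments (~2mm3) implanted subcutaneously in 6-week-old athymic nude mice. Once tumors were palpable, dosed once weekly for four weeks (n=5 mice/group), vehicle controls included. Caliper volume from […], tracked over time. Tumor sections stained by IHC for Ki67 and cleaved PARP.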

[2] = test system: SW620 xenograft tumor; test: Subcutaneous xenograft tumor study; format: in vivo, athymic nude mice
[3] = test system: SW620^1C cells; test: Anoikis-induced apoptosis assay; format: cell-based, human; settings: claudin-1 knockdown SW620^1C
Procedure, shortened: (§1)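 Anoikis induced by plating cells on poly-HEMA-coated culture plates. Apoptosis quantified with a cell death detection ELISA. Parental lines were cultured in RPMI with 10% FBS. Claudin-1-overexpressing SW480 and claudin-1-knockdown SW620 derivatives were used.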

[4] = test system: SW480^cld1, SW620 and HCT116 cells; test: Screening of I-6 analogs by anoikis; format: cell-based, human; settings: Suppl Fig3
Procedure, shortened: as §1

[5] = test system: SW620 cells; test: Cell viability; format: cell-based, human
Procedure, shortened: (§2)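 Claudin-1-overexpressing SW480cld1 and SW620 cells grown in RPMI with 10% FBS and exposed for 72 hours to a range of test compound concentrations. Viability measured by PrestoBlue reagent. EC50 calculated from the concentration–viability data.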

[6] = Metabolic stability, phase I; format: in vitro ADME, human
Procedure, shortened: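 Phase I stability in human liver microsomes (20 mg/ml stock), 100 mM potassium phosphate pH 7.4, 10 mM MgCl2, 2 mM NADPH. Mix pre-incubated 10 min at 37 °C. Output is percent parent remaining per time point. Elimination rate constant taken from first-order plot of ln area ratio versus time.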

[7] = test system: SW480^cld1 cells; test: Cell viability; format: cell-based, human
Procedure, shortened: as §2

[8] = test system: HCT116 cells; test: Cell viability; format: cell-based, human; settings: claudin-1 deficient HCT116 cells; 72 hours
Procedure, shortened: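 Cells maintained in RPMI plus 10% FBS. Viability read with PrestoBlue reagent per kit protocol after 72 h exposure to test compound.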

[9] = test system: pSrc, pAkt, Bcl2, Bcl-xL, survivin, cleaved PARP in SW620 and SW480^cld1 cells; test: Immunoblotting of signaling and apoptosis markers; format: cell-based, human; settings: PDS-0330 12.5 and 25μM
Procedure, shortened: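 Treated cells (vehicle or 12.5 and 25 μM) lysed. 10–30 μg protein per lane resolved by SDS-PAGE and immunoblotted, with enhanced chemiluminescence detection on film. Antibodies included p-Src (Tyr416), pAkt and total Akt, with GAPDH or β-actin as loading reference.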

[10] = test system: SW480^cld1 cells; test: Transwell matrigel invasion assay; format: cell-based, human; settings: PDS-0330 25μM; P < 0.0001 vs control and 20A
[11] = target: T1, claudin-1/Src association (Homo sapiens, UniProt O95832); test: Claudin-1 immunoprecipitation / Src immunoblot in SW620 cells; format: cell-based; settings: 12.5μM and 25μM
T1 sequence (O95832 1-211): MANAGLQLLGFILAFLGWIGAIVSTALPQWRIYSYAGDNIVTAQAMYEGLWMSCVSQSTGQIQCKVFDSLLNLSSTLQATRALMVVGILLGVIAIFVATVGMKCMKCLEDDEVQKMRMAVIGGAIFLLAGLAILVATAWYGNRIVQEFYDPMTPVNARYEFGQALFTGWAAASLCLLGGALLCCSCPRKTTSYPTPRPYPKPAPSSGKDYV

[12] = target: T2, mouse claudin-4 (Mus musculus, UniProt O35054); test: Microscale thermophoresis; format: binding; settings: 25 °C, duplicate acquisitions
T2 sequence (O35054 1-210): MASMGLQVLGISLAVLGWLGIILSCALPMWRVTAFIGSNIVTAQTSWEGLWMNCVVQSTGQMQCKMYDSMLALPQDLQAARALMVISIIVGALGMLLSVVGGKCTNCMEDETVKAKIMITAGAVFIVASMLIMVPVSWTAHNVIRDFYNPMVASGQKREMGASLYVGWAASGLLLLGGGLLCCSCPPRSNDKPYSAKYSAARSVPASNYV
Procedure, shortened: (§3)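 Microscale thermophoresis at 25 °C with 1 μM Cy3-labeled, detergent-purified claudin (human claudin-19, mouse claudin-4 or trypsinized human claudin-1) in HEPES pH 7.4/100 mM NaCl buffer. Test compound dissolved in DMSO and titrated from 135 μM to 4.1 nM. Affinity derived from duplicate acquisitions.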

[13] = target: T3, human claudin-1 (Homo sapiens, UniProt O95832); test: Microscale thermophoresis; format: binding
T3 sequence (O95832 1-211): T1 sequence (O95832 1-211)

[14] = test system: SW620 cells; test: Transwell matrigel invasion assay; format: cell-based, human; settings: PDS-0330 25μM; P < 0.0001 vs control and 20A
[15] = test system: SW480 cells; test: Cell viability; format: cell-based, human; settings: even at 25μM
[16] = target: T4, human claudin-19 (Homo sapiens, UniProt Q8N6F1); test: Microscale thermophoresis; format: binding; settings: 25 °C, duplicate acquisitions
T4 sequence (Q8N6F1 1-224): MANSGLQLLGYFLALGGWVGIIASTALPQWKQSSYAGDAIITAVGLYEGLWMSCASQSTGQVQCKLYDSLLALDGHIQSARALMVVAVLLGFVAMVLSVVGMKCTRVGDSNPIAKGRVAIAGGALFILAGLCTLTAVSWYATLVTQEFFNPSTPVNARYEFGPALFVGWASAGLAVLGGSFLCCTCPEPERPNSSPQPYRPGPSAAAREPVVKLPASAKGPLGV
Procedure, shortened: as §3

[17] = test system: SW620 cells; test: Anoikis-induced apoptosis assay; format: cell-based; settings: claudin-1 overexpressed SW620
[18] = PDS-0330 5mg/kg and 10mg/kg once/week for four weeks

O=C(NC(=S)Nc1ccc(-c2nc3ccccc3o2)cc1)c1ccc2ccccc2c1 [PDS-0330, N-((4-(benzo[d]oxazol-2-yl)phenyl)carbamothioyl)-2-naphthamide]
apoptosis in tumors (cleaved PARP, Bcl-xL, survivin) ([1]; PDS-0330 5mg/kg and 10mg/kg): increase in apoptosis | proliferation in tumors (Ki67) ([1]; PDS-0330 5mg/kg and 10mg/kg): decreased proliferation | mean tumor volume and tumor weight [1, 18]: significantly reduced | primary tumor growth [1, 18]: reduced primary tumor growth in a statistically significant manner | apoptosis in tumors (cleaved PARP, BclxL, survivin) ([2]; PDS-0330 5mg/Kg and 10mg/Kg): increase in apoptosis | proliferation in tumors (Ki67) ([2]; PDS-0330 5mg/Kg and 10mg/Kg): reduced proliferation | tumor volume and weight ([2]; PDS-0330 5mg/Kg and 10mg/Kg vs vehicle): significant reduction | tumor volume, combination with 5-FU ([2]; PDS-0330 and 5-FU in combination vs either alone): substantial reduction | resistance to anoikis [3]: not affecting | potency in inducing cell death among I-6 analogs [4]: most potent | EC50 ([5]; Homo sapiens, SW-620, 72 h, read-out: EC50, cell viability): 9.3 µM | CI index, % cell survival in combination with 5-FU ([5]; PDS-0330 with 5-FU (5μM)): < 1 | effect with oxaliplatin on cell survival ([5]; PDS-0330 with oxaliplatin (1μM)): synergistic effect | drug remaining after 60 min ([6]; HLM, phase I metabolism, 60 min): 90% | metabolism in the presence of HLM ([6]; phase I): < 15% | EC50 ([7]; Homo sapiens, 72 h, read-out: EC50, cell viability): 8.4 µM | CI index, % cell survival in combination with 5-FU ([7]; PDS-0330 with 5-FU (5μM)): < 1 | effect on cell growth/survival [8]: no effect | Akt activation [9]: suppressing Akt activation | Bcl-2 and Bcl-xL expression [9]: inhibiting | anti-apoptotic proteins Bcl2, Bcl-xL and Survivin ([9]; SW480^cld1 and SW620): decrease | apoptotic protein cleaved PARP ([9]; SW480^cld1 and SW620): increase | Src phosphorylation ([9]; SW620 and SW480^cld1): prevents Src phosphorylation | cell invasion [10]: significantly inhibited | association of Src with claudin-1 [11]: significantly interferes | Kd [12]: 92.1 µM and ≥ 100 µM | Hill coefficient ([13]; 37°C): ~ 5 and 4.5 | Kd ([13]; binding affinity, 37°C, fit to Hill-Langmuir equation): 44.9 ± 5.6 µM | Kd ([13]; equilibrium dissociation constant (Kd), Cy3-labeled human claudin-1, 25 °C, eight independent acquisitions): 22.9 ± 3 µM | binding affinity to other claudin subtypes, fold lower than claudin-1 ([13]; human claudin-19 and mouse claudin-4 vs human claudin-1): ~ 4 fold | cell invasion [14]: significantly inhibited | impact on SW480 cells [15]: no significant impact | Kd [16]: 157 µM and ≥ 100 µM | resistance to anoikis [17]: dramatically reduced the resistance to anoikis
